Series [1] deals with AgA(15) channels in DC18:1PC/n-decane bilayer. The series can be described thus: gA single-channel electrophysiology, AgA. The format is biochemical. As to conditions: mean ± SE, n = 3–4. In a few lines: (§1)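 Bilayer of DC18:1PC in n-decane formed across a 1–1.5 mm Teflon hole. It was co-doped with AgA(15) (total a few pM) and gA−(13) (~10-fold higher). Test compound from DMSO stock was added to both sides at increasing concentrations. Patches were isolated with 20–40 µm punch electrodes in 1 M NaCl, 10 mM HEPES pH 7, 25 ± 1°C, ±200 mV. Signals were filtered at 5 kHz, sampled at 20 kHz, then filtered at 200–500 Hz. Events were detected by a transition-based algorithm. Lifetimes came from single-exponential fits of survivor histograms, normalized to no-drug lifetimes in the same experiment. n = 3–4.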

Series [2] concerns gA^−(13) channels in DC18:1PC/n-decane bilayer. The series can be described thus: gA single-channel electrophysiology, gA−. The format is biochemical. As to conditions: mean ± SE, n = 3–4. In short, it runs like this: as §1
Series [3] in a line: Bilayer elastic coefficient HB / property altered, from lifetimes of gA−. Particulars: for bilayer property primarily altered: single-channel electrophysiology; for decrease of HB (bilayer elastic coefficient): 100 µM, HB of unmodified bilayer ∼22 kBT/nm^2.
The conditions of series [4]: ref Karson et al., 1993; Bolo et al., 2000; cited from earlier work.
For series [5], the target named is [Ala^1]gA, 15-amino-acid analogue of gramicidin A. Description: single-channel electrophysiology.
For series [6] the target is unchanged. Description: single-channel electrophysiology. This is another data set of the same source.
Series [7] shares this target. The series can be described thus: single-channel electrophysiology. This is another data set of the same source.
For series [8] the target is unchanged. The series can be described thus: single-channel electrophysiology. This is another data set of the same source.
For series [9] the target is unchanged. Description: single-channel electrophysiology. The source holds these as a separate data set.
Series [10] shares this target. Description: single-channel electrophysiology. This is another data set of the same source.
In series [11] the target is des-(D-Val-Gly)gA^−, chain-shortened enantiomer of gramicidin A. The series can be described thus: single-channel electrophysiology.
Series [12] shares this target. Description: single-channel electrophysiology. The source holds these as a separate data set.
Series [13] has the same target. The series can be described thus: single-channel electrophysiology. The source holds these as a separate data set.
Series [14] has the same target. Description: single-channel electrophysiology. This is another data set of the same source.
Series [15] has the same target. The series can be described thus: single-channel electrophysiology. The source holds these as a separate data set.
Series [16] shares this target. The series can be described thus: single-channel electrophysiology. This is another data set of the same source.

Read-outs that look alike come from different tables or passages of the source.

For `CN(C)CCC=C1c2ccccc2CCc2ccccc21` [Amitriptyline], the “τAD,15/τcntrl,15 (normalized AgA(15) lifetime)” value in series [1] (100 µM) is 1.5 ± 0.1. For the same compound, the “τAD,13/τcntrl,13 (normalized gA−(13) lifetime)” value in series [2] (100 µM) came out at 1.6 ± 0.1. Also, the “bilayer property primarily altered” value in series [3] was “intrinsic curvature”.

For the compound `CN(C)CCCC1(c2ccc(F)cc2)OCc2cc(C#N)ccc21` (centres unmarked) [Citalopram (R−), Citalopram], the “τAD,15/τcntrl,15 (normalized AgA(15) lifetime)” value in series [1] (250 µM) was found to be 1.78 ± 0.04. Moreover, the “τAD,13/τcntrl,13 (normalized gA−(13) lifetime)” value in series [2] (250 µM) came to 1.8 ± 0.1.

Take `CN(C)CCCC1(c2ccc(F)cc2)OCc2cc(C#N)ccc21` (centres unmarked) [Citalopram (S+), Citalopram]: the “τAD,15/τcntrl,15 (normalized AgA(15) lifetime)” value in series [1] (250 µM) stood at 1.9 ± 0.2. The “τAD,13/τcntrl,13 (normalized gA−(13) lifetime)” value in series [2] (250 µM) is reported as 2.0 ± 0.2.

As to `CN(C)CCCC1(c2ccc(F)cc2)OCc2cc(C#N)ccc21` (centres unmarked) [Citalopram], the “bilayer property primarily altered” value in [3] is “intrinsic curvature”.

For the compound `CNCCC(Oc1ccc(C(F)(F)F)cc1)c1ccccc1` (centres unmarked) [Fluoxetine (R−), Fluoxetine], the “τAD,15/τcntrl,15 (normalized AgA(15) lifetime)” value in series [1] (100 µM) is on record as 2.3 ± 0.3. Besides, the “τAD,13/τcntrl,13 (normalized gA−(13) lifetime)” value in series [2] (100 µM) stood at 3.1 ± 0.6. In addition, in [3], the “decrease of HB (bilayer elastic coefficient)” value (“decrease of HB” below) is recorded as about 3.0 ± 0.3 kBT/nm^2.

Take `CNCCC(Oc1ccc(C(F)(F)F)cc1)c1ccccc1` (centres unmarked) [Fluoxetine (S+), Fluoxetine]: the “τAD,15/τcntrl,15 (normalized AgA(15) lifetime)” value in [1] (100 µM) is reported as 2.3 ± 0.3. In [2] (100 µM), the “τAD,13/τcntrl,13 (normalized gA−(13) lifetime)” value came to 2.9 ± 0.4. Moreover, the “decrease of HB” value in [3] was about 2.3 ± 0.5 kBT/nm^2.

Turning to `CNCCC(Oc1ccc(C(F)(F)F)cc1)c1ccccc1` (centres unmarked) [Fluoxetine], the “bilayer property primarily altered” value in series [3] is reported as “bilayer elasticity”. The concentration in brain result in [4] is “up to 10 µM”.

Regarding `CN(C)CCCN1c2ccccc2CCc2ccccc21` [Imipramine], the “τAD,15/τcntrl,15 (normalized AgA(15) lifetime)” value in series [1] (100 µM) was determined as 1.4 ± 0.1. Moreover, the “τAD,13/τcntrl,13 (normalized gA−(13) lifetime)” value in series [2] (100 µM) is given as 1.5 ± 0.1. In addition, in [3], the “decrease of HB” value is about 1.3 ± 0.9 kBT/nm^2 and the “bilayer property primarily altered” value was “intrinsic curvature”.

For “[Ala^1]gA, 15-amino-acid analogue of gramicidin A (peptide)”, the normalised single-channel (dimer) lifetime τ (AD,15)/τ (cntrl,15) came to 1.4 in series [5]; 2.3 in [6]; 2.3 in series [7]; 1.78 in series [8]; 1.9 in series [9]; 1.5 in [10].

“des-(D-Val-Gly)gA^−, chain-shortened enantiomer of gramicidin A (peptide)”: the normalised single-channel (dimer) lifetime τ (AD,13)/τ (cntrl,13) was 1.5 in series [11]; 3.1 in series [12]; 2.9 in series [13]; 1.8 in [14]; 2 in [15]; 1.6 in [16].

The record behind these values is paper PMC6400527 (The Journal of General Physiology, 2019).
